Reference: ChEMBL document CHEMBL2407049, “Cyclopeptide alkaloids: stereochemistry and synthesis of the precursors of discarines C and D and myrianthine A” (2013)

Experiments:
Candida dubliniensis = assay: Antifungal activity against Candida dubliniensis SM 26 clinical isolate assessed as concentration required to inhibit fungal growth after 24 hrs by TLC assay; type: functional
Procedure, shortened: (§1)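 Direct TLC bioautography: compound amounts from 50 to 1.56 μg applied to precoated TLC plates, overlaid with Mueller Hinton or Sabouraud agar inoculated with microorganism suspension (10⁵ cfu mL⁻¹). Plates incubated 24 h at 37 °C, then stained with aqueous 2,3,5-triphenyltetrazolium chloride (1 mg mL⁻¹). The lowest amount giving an inhibition zone was recorded; <50 μg counted active. Triplicate.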

Candida tropicalis = assay: Antifungal activity against Candida tropicalis ATCC 750 assessed as concentration required to inhibit fungal growth after 24 hrs by TLC assay; type: functional; procedure, shortened: as §1
Cryptococcus neoformans = assay: Antifungal activity against Cryptococcus neoformans ATCC 28952 assessed as concentration required to inhibit fungal growth after 24 hrs by TLC assay; type: functional; procedure, shortened: as §1
Candida albicans = assay: Antifungal activity against Candida albicans ATCC 10231 assessed as concentration required to inhibit fungal growth after 24 hrs by TLC assay; type: functional; procedure, shortened: as §1
Saccharomyces cerevisiae = assay: Antifungal activity against Saccharomyces cerevisiae ATCC 2601 assessed as concentration required to inhibit fungal growth after 24 hrs by TLC assay; type: functional; procedure, shortened: as §1
Staphylococcus aureus = assay: Antibacterial activity against Staphylococcus aureus ATCC 6538p assessed as concentration required to inhibit bacterial growth after 24 hrs by TLC assay; type: functional; procedure, shortened: as §1
Kocuria rhizophila = assay: Antibacterial activity against Micrococcus luteus ATCC 9341 assessed as concentration required to inhibit bacterial growth after 24 hrs by TLC assay; type: functional; procedure, shortened: as §1
[1] = Antibacterial activity against Salmonella Setubal ATCC 19196 assessed as concentration required to inhibit bacterial growth after 24 hrs by TLC assay; type: functional, Salmonella enterica subsp. enterica serovar Setubal; procedure, shortened: as §1
[2] = tested on: Staphylococcus epidermidis; assay: Antibacterial activity against Staphylococcus epidermidis ATCC 12228 assessed as concentration required to inhibit bacterial growth after 24 hrs by TLC assay; type: functional; procedure, shortened: as §1
Escherichia coli = assay: Antibacterial activity against Escherichia coli ATCC 11103 assessed as concentration required to inhibit bacterial growth after 24 hrs by TLC assay; type: functional; procedure, shortened: as §1
Klebsiella pneumoniae = assay: Antibacterial activity against Klebsiella pneumoniae ATCC 10031 assessed as concentration required to inhibit bacterial growth after 24 hrs by TLC assay; type: functional; procedure, shortened: as §1

| SMILES | Activity (Candida dubliniensis) [µg] | Activity (Candida tropicalis) [µg] | Activity (Cryptococcus neoformans) [µg] | Activity (Candida albicans) [µg] | Activity (Saccharomyces cerevisiae) [µg] | Activity (Staphylococcus aureus) [µg] | Activity (Kocuria rhizophila) [µg] | Activity [1] [µg] | Activity [2] [µg] | Activity (Escherichia coli) [µg] | Activity (Klebsiella pneumoniae) [µg] |
| --- | --- | --- | --- | --- | --- | --- | --- | --- | --- | --- | --- |
| CC[C@H](C)[C@H](NC(=O)[C@H](NC(=O)[C@@H](N)CC(C)C)[C@@H](O)c1ccccc1)C(=O)OC | <50 | <50 | <50 | <50 | <50 | <50 | <50 | <50 | <50 | <50 | <50 |
| COC(=O)[C@H](CC(C)C)NC(=O)[C@H](NC(=O)[C@H](CC(C)C)N(C)C)[C@H](Oc1ccc(C=O)cc1)c1ccccc1 (mixture of isomers) | <50 | <50 | <50 | <50 | <50 | <50 | <50 | <50 | <50 | <50 | <50 |
| COC(=O)[C@H](Cc1ccccc1)NC(=O)[C@@H]([C@@H](O)c1ccccc1)N1CN(C)[C@@H](CC(C)C)C1=O (mixture of isomers) | <50 | <50 | <50 | <50 | <50 | <50 | <50 | 12.5 | 6.2 | 3.1 | 6.2 |
| COC(=O)[C@H](Cc1ccccc1)NC(=O)[C@H](NC(=O)[C@@H](N)CC(C)C)[C@@H](O)c1ccccc1 (mixture of isomers) | <50 | <50 | <50 | <50 | <50 | <50 | <50 | <50 | 3.1 | 12.5 | <50 |
| COC(=O)[C@H](CC(C)C)NC(=O)[C@H](NC(=O)[C@@H](N)CC(C)C)[C@@H](O)c1ccccc1 | <50 | <50 | <50 | <50 | <50 | <50 | <50 | <50 | <50 | <50 | <50 |
| COC(=O)[C@H](Cc1ccccc1)NC(=O)[C@@H](NC(=O)[C@@H](N)CC(C)C)[C@H](O)c1ccccc1 | <50 | <50 | <50 | <50 | <50 | <50 | <50 | <50 | >50 | 1.5 | <50 |
| COC(=O)[C@H](CC(C)C)NC(=O)[C@@H]([C@@H](O)c1ccccc1)N1CN(C)[C@@H](CC(C)C)C1=O (mixture of isomers) | <50 | <50 | <50 | <50 | <50 | <50 | <50 | <50 | <50 | <50 | <50 |
| COC(=O)[C@H](CC(C)C)NC(=O)[C@@H](NC(=O)[C@H](CC(C)C)N(C)C)[C@@H](Oc1ccc(C=O)cc1)c1ccccc1 (mixture of isomers) | <50 | <50 | <50 | <50 | <50 | <50 | <50 | <50 | <50 | <50 | <50 |
| CC(C)C[C@@H](C(=O)N[C@@H]1C(=O)N[C@@H](Cc2ccccc2)C(=O)N/C=C\c2ccc(cc2)O[C@H]1c1ccccc1)N(C)C | >50 | >50 | >50 | >50 | >50 | >50 | >50 | >50 | >50 | >50 | >50 |
| COC(=O)[C@H](CC(C)C)NC(=O)[C@@H]([C@H](Oc1ccc(C=O)cc1)c1ccccc1)N1CN(C)[C@@H](CC(C)C)C1=O (mixture of isomers) | <50 | <50 | <50 | <50 | <50 | <50 | <50 | <50 | <50 | <50 | <50 |
| COC(=O)[C@H](CC(C)C)NC(=O)[C@H](NC(=O)[C@H](CC(C)C)NC(=O)OCc1ccccc1)[C@@H](O)c1ccccc1 (mixture of isomers) | <50 | <50 | <50 | <50 | <50 | <50 | <50 | <50 | <50 | <50 | <50 |
| CC[C@H](C)[C@@H]1NC(=O)[C@@H](NC(=O)[C@H](CC(C)C)N(C)C)[C@H](c2ccccc2)Oc2ccc(cc2)/C=C\NC1=O (mixture of isomers) | >50 | >50 | >50 | >50 | >50 | >50 | >50 | >50 | >50 | >50 | >50 |
| COC(=O)[C@H](Cc1ccccc1)NC(=O)[C@H](NC(=O)[C@H](CC(C)C)NC(=O)OCc1ccccc1)[C@@H](O)c1ccccc1 (mixture of isomers) | <50 | <50 | <50 | <50 | <50 | <50 | <50 | <50 | <50 | <50 | <50 |
| COC(=O)[C@H](Cc1ccccc1)NC(=O)[C@H]([C@H](O)c1ccccc1)N1CN(C)[C@@H](CC(C)C)C1=O | <50 | <50 | <50 | <50 | <50 | <50 | <50 | 25 | 50 | >50 | 50 |
| COC(=O)[C@H](Cc1ccccc1)NC(=O)[C@H]([C@@H](Oc1ccc(C=O)cc1)c1ccccc1)N1CN(C)[C@@H](CC(C)C)C1=O (mixture of isomers) | <50 | <50 | <50 | <50 | <50 | <50 | <50 | <50 | <50 | <50 | <50 |
| CC[C@H](C)[C@H](NC(=O)[C@@H]([C@@H](O)c1ccccc1)N1CN(C)[C@@H](CC(C)C)C1=O)C(=O)OC (mixture of isomers) | <50 | <50 | <50 | <50 | <50 | <50 | <50 | <50 | <50 | <50 | <50 |
| COC(=O)[C@H](CC(C)C)NC(=O)[C@H](NC(=O)[C@H](CC(C)C)N(C)C)[C@@H](O)c1ccccc1 (mixture of isomers) | <50 | <50 | <50 | <50 | <50 | <50 | <50 | <50 | <50 | <50 | <50 |
| COC(=O)[C@H](CC(C)C)NC(=O)[C@H]([C@@H](Oc1ccc(C=O)cc1)c1ccccc1)N1CN(C)[C@@H](CC(C)C)C1=O (mixture of isomers) | <50 | <50 | <50 | <50 | <50 | <50 | <50 | <50 | <50 | <50 | <50 |
